Test results as given in ChEMBL document CHEMBL4706770, “SD-91 as A Potent and Selective STAT3 Degrader Capable of Achieving Complete and Long-Lasting Tumor Regression” (ACS Med Chem Lett, 2021).
Active and inactive are the calls of the source. No cut-off for these calls is given here.

Assays:
[1] = target: T1, Signal transducer and activator of transcription 6 (Homo sapiens) (UniProt P42226); experiment: Induction of STAT6 degradation in human SU-DHL-1 cells at 0.25 to 100 uM incubated for 14 hrs by Western blot analysis; format: cell-based; settings: dose 0.25-100 µM
T1 sequence (whole entry): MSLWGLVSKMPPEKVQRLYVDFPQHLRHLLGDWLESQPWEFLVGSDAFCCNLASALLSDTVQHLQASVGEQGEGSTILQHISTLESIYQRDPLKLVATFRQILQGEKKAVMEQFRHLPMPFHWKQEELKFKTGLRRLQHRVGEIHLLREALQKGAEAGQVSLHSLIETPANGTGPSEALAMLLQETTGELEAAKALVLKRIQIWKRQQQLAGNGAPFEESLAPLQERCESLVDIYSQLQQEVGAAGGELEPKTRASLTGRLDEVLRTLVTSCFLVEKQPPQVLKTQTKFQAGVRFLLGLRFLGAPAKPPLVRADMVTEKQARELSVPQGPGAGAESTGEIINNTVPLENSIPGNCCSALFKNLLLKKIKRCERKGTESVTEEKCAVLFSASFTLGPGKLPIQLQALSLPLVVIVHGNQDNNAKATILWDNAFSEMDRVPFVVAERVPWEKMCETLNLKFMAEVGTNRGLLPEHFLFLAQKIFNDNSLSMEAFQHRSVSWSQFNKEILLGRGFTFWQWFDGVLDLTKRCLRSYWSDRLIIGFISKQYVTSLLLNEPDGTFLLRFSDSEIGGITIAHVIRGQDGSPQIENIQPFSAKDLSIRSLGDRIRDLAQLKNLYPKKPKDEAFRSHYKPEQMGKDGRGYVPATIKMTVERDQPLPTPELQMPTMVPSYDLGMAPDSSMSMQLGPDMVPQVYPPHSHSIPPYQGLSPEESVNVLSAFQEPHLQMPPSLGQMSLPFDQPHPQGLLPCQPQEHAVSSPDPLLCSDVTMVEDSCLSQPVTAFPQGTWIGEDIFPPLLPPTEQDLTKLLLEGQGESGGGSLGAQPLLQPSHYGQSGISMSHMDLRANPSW

[2] = target: T2, Signal transducer and activator of transcription 1-alpha/beta (Homo sapiens) (UniProt P42224); experiment: Induction of STAT1 degradation in human SUP-M2 cells at 0.25 to 100 uM incubated for 14 hrs by Western blot analysis; format: cell-based; settings: SUPM2, dose 0.25-100 µM
T2 sequence (whole entry): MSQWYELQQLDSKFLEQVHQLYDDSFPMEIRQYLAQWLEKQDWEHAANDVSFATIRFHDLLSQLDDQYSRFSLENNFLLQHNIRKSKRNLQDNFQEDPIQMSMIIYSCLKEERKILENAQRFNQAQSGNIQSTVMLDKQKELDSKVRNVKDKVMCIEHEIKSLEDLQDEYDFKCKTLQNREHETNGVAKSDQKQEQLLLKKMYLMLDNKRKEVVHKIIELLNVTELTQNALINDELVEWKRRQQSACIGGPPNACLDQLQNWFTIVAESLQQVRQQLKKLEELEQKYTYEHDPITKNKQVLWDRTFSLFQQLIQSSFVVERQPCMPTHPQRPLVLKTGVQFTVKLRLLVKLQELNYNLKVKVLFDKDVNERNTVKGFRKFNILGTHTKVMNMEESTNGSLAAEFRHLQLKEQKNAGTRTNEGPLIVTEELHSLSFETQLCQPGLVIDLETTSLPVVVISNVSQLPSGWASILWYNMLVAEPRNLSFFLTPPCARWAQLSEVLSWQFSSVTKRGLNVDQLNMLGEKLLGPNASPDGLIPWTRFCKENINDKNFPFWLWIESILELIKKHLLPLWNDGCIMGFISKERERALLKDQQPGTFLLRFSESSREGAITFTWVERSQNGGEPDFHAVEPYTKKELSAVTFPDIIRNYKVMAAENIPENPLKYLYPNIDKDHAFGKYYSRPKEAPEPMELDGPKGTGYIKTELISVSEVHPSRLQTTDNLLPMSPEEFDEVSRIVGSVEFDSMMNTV
Summary of the method: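 SU-DHL-1 or SUP-M2 cells treated over 25 nM to 100 μM. STAT family proteins assessed by Western blot.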

[3] = test system: SU-DHL-1; experiment: Induction of STAT4 expression in human SU-DHL-1 cells at 0.25 to 100 uM incubated for 4 hrs by Western blot analysis; format: functional, cell-based; settings: dose 0.25-100 µM
[4] = target: T2, Signal transducer and activator of transcription 1-alpha/beta (Homo sapiens); experiment: Induction of STAT1 degradation in human MOLM16 cells at 0.25 to 100 uM incubated for 4 hrs by Western blot analysis; format: cell-based; settings: dose 0.25-100 µM
Summary of the method: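 MOLM-16 cells treated for 4 h over 25 nM to 100 μM. STAT proteins assessed by Western blot with GAPDH as loading control.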

[5] = test system: SU-DHL-1; experiment: Antiproliferative activity against human SU-DHL-1 cells assessed as cell growth inhibition incubated for 4 days by CellTiter-Glo asssay; format: functional, cell-based; settings: SU-DHL-1, 96 h
Summary of the method: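 Growth inhibition tested in MOLM-16 acute leukemia and SU-DHL-1 and SUP-M2 lymphoma cell lines.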

[6] = target: Signal transducer and activator of transcription 3 (Homo sapiens, UniProt P40763); experiment: Induction of STAT3 degradation in human SUP-M2 cells at 0.25 to 100 uM incubated for 14 hrs by Western blot analysis; format: cell-based; settings: SUPM2, dose 0.25-100 µM
[7] = target: T3, Signal transducer and activator of transcription 5A (Homo sapiens) (UniProt P42229); experiment: Induction of STAT5 degradation in human SUP-M2 cells at 0.25 to 100 uM incubated for 14 hrs by Western blot analysis; format: cell-based; settings: SUPM2, dose 0.25-100 µM
T3 sequence (whole entry): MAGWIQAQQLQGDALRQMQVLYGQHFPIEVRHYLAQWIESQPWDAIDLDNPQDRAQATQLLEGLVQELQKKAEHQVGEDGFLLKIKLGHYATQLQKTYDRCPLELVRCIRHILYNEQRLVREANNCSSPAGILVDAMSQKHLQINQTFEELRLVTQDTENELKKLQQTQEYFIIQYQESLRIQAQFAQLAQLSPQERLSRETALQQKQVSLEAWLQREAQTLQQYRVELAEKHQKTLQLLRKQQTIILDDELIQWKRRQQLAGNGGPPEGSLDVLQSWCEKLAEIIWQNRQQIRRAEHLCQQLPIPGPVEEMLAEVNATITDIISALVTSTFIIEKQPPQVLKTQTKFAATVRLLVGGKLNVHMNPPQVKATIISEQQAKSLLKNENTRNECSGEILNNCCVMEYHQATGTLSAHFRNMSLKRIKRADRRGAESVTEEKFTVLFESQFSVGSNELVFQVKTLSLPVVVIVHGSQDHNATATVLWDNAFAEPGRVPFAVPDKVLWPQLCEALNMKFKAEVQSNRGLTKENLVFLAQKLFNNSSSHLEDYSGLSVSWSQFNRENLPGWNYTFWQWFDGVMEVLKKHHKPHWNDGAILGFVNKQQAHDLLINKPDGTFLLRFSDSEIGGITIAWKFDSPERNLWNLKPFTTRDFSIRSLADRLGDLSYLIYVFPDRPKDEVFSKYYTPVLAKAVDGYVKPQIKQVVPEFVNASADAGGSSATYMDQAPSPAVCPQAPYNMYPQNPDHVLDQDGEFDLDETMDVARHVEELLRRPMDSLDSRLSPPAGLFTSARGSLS

Sequence of Signal transducer and activator of transcription 3 (P40763 whole entry): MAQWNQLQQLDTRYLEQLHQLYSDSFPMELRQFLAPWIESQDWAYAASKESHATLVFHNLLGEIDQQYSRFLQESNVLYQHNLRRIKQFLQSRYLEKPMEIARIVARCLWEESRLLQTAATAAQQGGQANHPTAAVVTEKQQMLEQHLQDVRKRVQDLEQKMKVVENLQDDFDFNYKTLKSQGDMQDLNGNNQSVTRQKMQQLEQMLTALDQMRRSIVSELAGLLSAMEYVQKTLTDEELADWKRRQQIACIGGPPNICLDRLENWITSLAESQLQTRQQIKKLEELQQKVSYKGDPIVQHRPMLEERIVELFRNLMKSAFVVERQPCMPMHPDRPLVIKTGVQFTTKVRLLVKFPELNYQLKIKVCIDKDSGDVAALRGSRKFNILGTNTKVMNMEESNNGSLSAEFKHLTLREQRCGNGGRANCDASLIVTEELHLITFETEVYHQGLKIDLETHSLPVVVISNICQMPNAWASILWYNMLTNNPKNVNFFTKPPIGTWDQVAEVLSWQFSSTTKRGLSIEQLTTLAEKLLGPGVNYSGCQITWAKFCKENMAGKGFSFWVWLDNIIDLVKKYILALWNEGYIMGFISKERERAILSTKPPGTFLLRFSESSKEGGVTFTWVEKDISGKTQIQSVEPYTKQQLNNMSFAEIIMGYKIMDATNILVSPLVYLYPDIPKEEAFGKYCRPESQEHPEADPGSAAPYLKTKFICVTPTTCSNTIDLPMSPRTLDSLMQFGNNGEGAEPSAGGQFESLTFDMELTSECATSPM

Compound | Activity [1] | Activity [2] | Activity [3] | Activity [4] | IC50 [5] [µM] | Activity [6] | Activity [7]
NC(=O)CC[C@H](NC(=O)[C@@H]1CC[C@@H]2CCN(C(=O)CCCCCC#Cc3cccc4c3CN(C3CCC(=O)NC3=O)C4=O)C[C@H](NC(=O)c3cc4cc(C(=O)P(=O)(O)O)ccc4[nH]3)C(=O)N21)C(=O)NC(c1ccccc1)c1ccccc1 (stereo partly drawn) | inactive | inactive | Active | inactive | 2.6 | Active | inactive
NC(=O)CC[C@H](NC(=O)[C@@H]1CC[C@@H]2CCN(C(=O)CCCCCC#Cc3cccc4c3CN(C3CCC(=O)NC3=O)C4=O)C[C@H](NC(=O)c3cc4cc(C(F)(F)P(=O)(O)O)ccc4[nH]3)C(=O)N21)C(=O)NC(c1ccccc1)c1ccccc1 (stereo partly drawn) |  |  | Active |  | 3.4 |  | 
CC(=O)N1CC[C@H]2CC[C@@H](C(=O)N[C@@H](CCC(N)=O)C(=O)NC(c3ccccc3)c3ccccc3)N2C(=O)[C@@H](NC(=O)c2cc3cc(C(F)(F)P(=O)(O)O)ccc3[nH]2)C1 | inactive | inactive | inactive | inactive | > 10 | inactive | inactive
CC(=O)N1CC[C@H]2CC[C@@H](C(=O)N[C@@H](CCC(N)=O)C(=O)NC(c3ccccc3)c3ccccc3)N2C(=O)[C@@H](NC(=O)c2cc3cc(C(=O)P(=O)(O)O)ccc3[nH]2)C1 | inactive | inactive | inactive | inactive | > 10 | inactive | inactive
